Reference: ChEMBL document CHEMBL3352526, “4-Quinolone-3-carboxylic acids as cell-permeable inhibitors of protein tyrosine phosphatase 1B” (Bioorg Med Chem, 2014)
Calls of active or inactive are those of the source. The rule behind the calls is not given here.

Assays:
[1] = target: T1, Tyrosine-protein phosphatase non-receptor type 1 (Homo sapiens, UniProt P18031); test: Inhibition of PTP1B (unknown origin) using pNPP as substrate by colorimetric assay
T1 sequence (P18031 whole entry): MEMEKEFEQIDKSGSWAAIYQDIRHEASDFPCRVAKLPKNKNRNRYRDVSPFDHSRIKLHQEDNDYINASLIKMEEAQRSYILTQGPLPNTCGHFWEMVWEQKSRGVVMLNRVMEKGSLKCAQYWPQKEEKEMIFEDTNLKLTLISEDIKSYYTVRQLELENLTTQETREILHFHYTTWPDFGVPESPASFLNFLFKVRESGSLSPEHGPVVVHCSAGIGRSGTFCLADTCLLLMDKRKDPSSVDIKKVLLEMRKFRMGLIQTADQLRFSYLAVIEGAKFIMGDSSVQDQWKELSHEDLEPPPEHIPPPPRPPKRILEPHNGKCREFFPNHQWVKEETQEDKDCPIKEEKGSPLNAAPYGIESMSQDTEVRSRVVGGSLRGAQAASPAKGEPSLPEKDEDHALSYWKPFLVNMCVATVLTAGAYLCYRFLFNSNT
How it was run: (§1)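 GST-PTP1B or GST-TCPTP at 30 nmol/L, 2 mmol/L pNPP, 50 mmol/L MOPS pH 6.5, 2% DMSO, compounds serially diluted from DMSO. Hydrolysis followed continuously at 405 nm for 3 min at 30 °C. IC50 from nonlinear fit of % inhibition vs concentration with Hill coefficient; means ± SD of three replications.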

[2] = target: T2, Tyrosine-protein phosphatase non-receptor type 1 (Homo sapiens) (UniProt P18031); test: Inhibition of PTP1B (unknown origin) using pNPP as substrate at 20 ug/ml by colorimetric assay
T2 sequence (whole entry): T1 sequence (P18031 whole entry)

[3] = target: T3, Tyrosine-protein phosphatase non-receptor type 6 (Homo sapiens, UniProt P29350); test: Inhibition of SHP1 (unknown origin) using 3-o-methylfluorescein phosphatase substrate at 20 ug/ml by colorimetric assay
T3 sequence (P29350 whole entry): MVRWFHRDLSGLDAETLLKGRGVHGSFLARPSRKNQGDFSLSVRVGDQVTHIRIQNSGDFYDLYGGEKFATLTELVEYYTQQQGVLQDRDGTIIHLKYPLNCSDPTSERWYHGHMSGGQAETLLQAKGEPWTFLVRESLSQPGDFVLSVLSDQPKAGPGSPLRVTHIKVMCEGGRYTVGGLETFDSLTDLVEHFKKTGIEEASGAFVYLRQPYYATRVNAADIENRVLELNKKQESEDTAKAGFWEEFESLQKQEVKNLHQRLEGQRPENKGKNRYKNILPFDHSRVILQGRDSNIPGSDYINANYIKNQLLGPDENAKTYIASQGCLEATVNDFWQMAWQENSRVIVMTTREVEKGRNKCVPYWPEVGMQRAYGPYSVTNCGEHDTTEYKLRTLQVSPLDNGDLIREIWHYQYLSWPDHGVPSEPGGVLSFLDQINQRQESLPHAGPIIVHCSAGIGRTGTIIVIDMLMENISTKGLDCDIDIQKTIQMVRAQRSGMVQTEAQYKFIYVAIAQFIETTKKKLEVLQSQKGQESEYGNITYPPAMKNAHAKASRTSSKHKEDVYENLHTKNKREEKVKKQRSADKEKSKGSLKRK

[4] = target: T4, Receptor-type tyrosine-protein phosphatase F (Homo sapiens, UniProt P10586); test: Inhibition of LAR (unknown origin) using 3-o-methylfluorescein phosphatase substrate by colorimetric assay
T4 sequence (P10586 whole entry): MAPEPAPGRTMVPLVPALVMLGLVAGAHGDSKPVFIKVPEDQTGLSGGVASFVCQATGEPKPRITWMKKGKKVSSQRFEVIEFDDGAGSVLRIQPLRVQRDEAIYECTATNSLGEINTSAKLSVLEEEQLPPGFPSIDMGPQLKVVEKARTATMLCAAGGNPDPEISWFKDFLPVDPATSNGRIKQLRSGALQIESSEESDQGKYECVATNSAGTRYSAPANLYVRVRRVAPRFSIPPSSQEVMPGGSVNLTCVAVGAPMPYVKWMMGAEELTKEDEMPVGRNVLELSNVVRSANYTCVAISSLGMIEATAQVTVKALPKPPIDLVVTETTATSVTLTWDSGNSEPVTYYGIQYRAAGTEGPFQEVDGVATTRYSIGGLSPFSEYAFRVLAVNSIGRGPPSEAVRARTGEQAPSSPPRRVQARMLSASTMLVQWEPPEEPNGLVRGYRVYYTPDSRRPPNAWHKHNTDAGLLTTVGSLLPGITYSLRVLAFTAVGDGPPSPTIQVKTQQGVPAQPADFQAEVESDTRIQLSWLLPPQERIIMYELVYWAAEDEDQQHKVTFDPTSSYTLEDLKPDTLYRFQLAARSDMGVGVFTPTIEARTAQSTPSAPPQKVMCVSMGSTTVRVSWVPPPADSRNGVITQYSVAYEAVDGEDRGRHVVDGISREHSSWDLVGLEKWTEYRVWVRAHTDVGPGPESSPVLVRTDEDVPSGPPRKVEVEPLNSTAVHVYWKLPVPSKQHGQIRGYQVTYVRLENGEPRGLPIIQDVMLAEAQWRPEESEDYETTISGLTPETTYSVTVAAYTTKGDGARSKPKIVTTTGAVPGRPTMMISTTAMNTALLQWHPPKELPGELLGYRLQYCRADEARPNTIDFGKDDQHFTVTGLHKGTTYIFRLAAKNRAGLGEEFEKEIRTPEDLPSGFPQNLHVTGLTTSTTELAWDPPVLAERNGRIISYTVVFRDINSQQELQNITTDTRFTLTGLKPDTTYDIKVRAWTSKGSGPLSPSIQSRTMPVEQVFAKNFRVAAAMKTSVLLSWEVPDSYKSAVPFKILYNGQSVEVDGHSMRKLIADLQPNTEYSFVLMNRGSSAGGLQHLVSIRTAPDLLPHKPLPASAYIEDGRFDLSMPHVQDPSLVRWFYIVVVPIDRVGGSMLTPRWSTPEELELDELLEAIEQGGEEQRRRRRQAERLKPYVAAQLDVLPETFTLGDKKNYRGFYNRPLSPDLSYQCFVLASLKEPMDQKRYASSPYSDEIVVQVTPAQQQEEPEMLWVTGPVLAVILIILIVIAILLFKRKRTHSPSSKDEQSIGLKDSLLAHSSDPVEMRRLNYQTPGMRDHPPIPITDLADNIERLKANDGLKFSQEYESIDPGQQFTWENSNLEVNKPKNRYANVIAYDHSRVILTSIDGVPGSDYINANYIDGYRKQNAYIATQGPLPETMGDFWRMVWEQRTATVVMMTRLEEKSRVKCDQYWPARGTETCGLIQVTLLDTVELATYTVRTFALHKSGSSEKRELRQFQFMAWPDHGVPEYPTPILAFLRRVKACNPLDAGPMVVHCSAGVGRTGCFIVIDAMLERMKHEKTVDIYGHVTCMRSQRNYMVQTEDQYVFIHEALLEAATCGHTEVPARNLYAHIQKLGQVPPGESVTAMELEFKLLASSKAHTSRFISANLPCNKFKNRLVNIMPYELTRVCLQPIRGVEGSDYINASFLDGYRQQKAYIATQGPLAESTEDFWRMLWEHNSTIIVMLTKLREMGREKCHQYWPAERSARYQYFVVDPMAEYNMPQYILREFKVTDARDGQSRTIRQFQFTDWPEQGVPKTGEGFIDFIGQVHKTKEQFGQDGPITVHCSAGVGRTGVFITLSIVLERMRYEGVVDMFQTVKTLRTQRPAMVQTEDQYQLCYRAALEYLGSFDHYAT
How it was run: (§2)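 SHP1, SHP2 or LAR recombinant enzyme at 20 nmol/L with 10 µmol/L OMFP in 50 mmol/L MOPS pH 6.5, 2 mmol/L DTT, 1 mmol/L EDTA, 2% DMSO, 30 °C. Fluorescent product read at ex 485/em 530 nm; initial rate from the early linear part of the kinetic curve.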

[5] = target: T5, Tyrosine-protein phosphatase non-receptor type 2 (Homo sapiens) (UniProt P17706); test: Inhibition of TCPTP (unknown origin) using pNPP as substrate at 20 ug/ml by colorimetric assay
T5 sequence (whole entry): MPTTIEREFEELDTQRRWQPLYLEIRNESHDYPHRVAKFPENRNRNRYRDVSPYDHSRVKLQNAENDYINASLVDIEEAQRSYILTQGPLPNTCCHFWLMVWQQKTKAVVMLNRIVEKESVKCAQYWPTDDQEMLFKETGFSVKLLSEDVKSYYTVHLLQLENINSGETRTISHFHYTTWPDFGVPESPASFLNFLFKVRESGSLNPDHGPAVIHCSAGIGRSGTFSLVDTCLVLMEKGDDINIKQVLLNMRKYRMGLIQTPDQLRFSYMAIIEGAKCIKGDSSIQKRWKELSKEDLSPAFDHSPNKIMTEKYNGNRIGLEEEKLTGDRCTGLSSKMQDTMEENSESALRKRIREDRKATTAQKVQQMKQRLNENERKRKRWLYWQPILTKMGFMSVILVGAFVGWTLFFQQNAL

[6] = target: T6, Tyrosine-protein phosphatase non-receptor type 11 (Homo sapiens) (UniProt Q06124); test: Inhibition of SHP2 (unknown origin) using 3-o-methylfluorescein phosphatase substrate at 20 ug/ml by colorimetric assay
T6 sequence (whole entry): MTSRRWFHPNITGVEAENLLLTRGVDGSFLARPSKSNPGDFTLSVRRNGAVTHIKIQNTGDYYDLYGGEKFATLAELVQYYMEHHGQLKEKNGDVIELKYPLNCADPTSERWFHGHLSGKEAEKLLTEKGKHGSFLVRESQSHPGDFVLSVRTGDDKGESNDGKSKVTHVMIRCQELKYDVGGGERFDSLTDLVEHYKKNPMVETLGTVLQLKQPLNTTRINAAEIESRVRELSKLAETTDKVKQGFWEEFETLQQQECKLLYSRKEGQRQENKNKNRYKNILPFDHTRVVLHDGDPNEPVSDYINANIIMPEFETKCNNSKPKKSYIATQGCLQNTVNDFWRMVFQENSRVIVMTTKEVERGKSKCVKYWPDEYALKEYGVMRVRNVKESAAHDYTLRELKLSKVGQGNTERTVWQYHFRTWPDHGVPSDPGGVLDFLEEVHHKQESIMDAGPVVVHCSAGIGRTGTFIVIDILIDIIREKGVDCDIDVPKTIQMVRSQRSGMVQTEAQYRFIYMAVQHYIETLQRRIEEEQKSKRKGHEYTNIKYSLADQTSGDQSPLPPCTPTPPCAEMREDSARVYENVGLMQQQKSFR

[7] = target: T7, Tyrosine-protein phosphatase non-receptor type 11 (Homo sapiens, UniProt Q06124); test: Inhibition of SHP2 (unknown origin) using 3-o-methylfluorescein phosphatase substrate by colorimetric assay; how it was run: as §2
T7 sequence (Q06124 whole entry): T6 sequence (whole entry)

[8] = target: T4, Receptor-type tyrosine-protein phosphatase F; test: Inhibition of LAR (unknown origin) using 3-o-methylfluorescein phosphatase substrate at 20 ug/ml by colorimetric assay
[9] = target: T3, Tyrosine-protein phosphatase non-receptor type 6; test: Inhibition of SHP1 (unknown origin) using 3-o-methylfluorescein phosphatase substrate by colorimetric assay; how it was run: as §2
[10] = target: T8, Tyrosine-protein phosphatase non-receptor type 2 (Homo sapiens, UniProt P17706); test: Inhibition of TCPTP (unknown origin) using pNPP as substrate by colorimetric assay; how it was run: as §1
T8 sequence (P17706 whole entry): T5 sequence (whole entry)

[11] = target: T2, Tyrosine-protein phosphatase non-receptor type 1 (Homo sapiens); test: Inhibition of PTP1B (unknown origin) expressed in CHO cells co-expressing human IRbeta assessed as increase in insulin-stimulated IRbeta phosphorylation at 3 to 30 uM after 1 hr by Western blotting analysis; assay type: cell-based
How it was run: (§3)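 CHO/hIR cells grown in F12 with 10% FBS, penicillin/streptomycin, 37 °C, 5% CO2. After 2 h serum starvation, compound for 1 h, then 10 nM insulin for 10 min. Lysates in SDS loading buffer run on 8% SDS-PAGE, blotted with anti-pTyr (PY20); β-actin as loading control.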

[12] = target: T1, Tyrosine-protein phosphatase non-receptor type 1; test: Competitive inhibition of PTP1B (unknown origin) using pNPP as substrate by Lineweaver-Burk plot
How it was run: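 Kinetics in 100 µL of 50 mmol/L MOPS pH 6.5 with 30 nmol/L PTP1B, pNPP in 2-fold dilutions from 80 mmol/L, at several inhibitor concentrations. Ki taken from a linear replot of apparent Km/Vmax (slope of double-reciprocal plot) against [I].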

Homo sapiens [13] = species: Homo sapiens; test: Selectivity ratio of IC50 for LAR (unknown origin) to IC50 for PTP1B (unknown origin)
Homo sapiens [14] = species: Homo sapiens; test: Selectivity ratio of IC50 for SHP2 (unknown origin) to IC50 for PTP1B (unknown origin)
Homo sapiens [15] = species: Homo sapiens; test: Selectivity ratio of IC50 for TCPTP (unknown origin) to IC50 for PTP1B (unknown origin)
[16] = target: T2, Tyrosine-protein phosphatase non-receptor type 1 (Homo sapiens); test: Inhibition of PTP1B (unknown origin) expressed in CHO cells co-expressing human IRbeta assessed as increase in insulin-stimulated IRbeta phosphorylation at 90 uM after 1 hr by Western blotting analysis; assay type: cell-based; how it was run: as §3

SMILES: O=C(OCc1ccc(F)cc1)c1cn(C2CC2)c2ccc(Cc3ccc(F)cc3)cc2c1=O
- IC50 [1]: 31.4 µM
- inhibition [2]: 73%

SMILES: COC(=O)c1c(O)cccc1OCCCNC(=O)c1cn(Cc2ccc(F)cc2)c2ccc([N+](=O)[O-])cc2c1=O
- inhibition [3]: < 50%
- IC50 [1]: 11.8 µM
- IC50 [4]: Not Active
- inhibition [5]: < 50%
- inhibition [6]: < 50%
- IC50 [7]: Not Active
- inhibition [8]: < 50%
- IC50 [9]: Not Active
- IC50 [10]: Not Active

SMILES: COC(=O)c1c(OCCCN2CCN(c3ccc4c(c3)c(=O)c(C(=O)O)cn4C3CC3)CC2)cccc1OCc1ccccc1
- IC50 [1]: 73.9 µM

SMILES: CCOC(=O)/C(O)=C/C(=O)c1cccc(Cn2cc(C(=O)O)c(=O)c3cc(I)ccc32)c1
- Activity [11]: inactive
- IC50 [1]: 5.66 µM
- Ki [12]: 1.33 µM
- IC50 [4]: Not Active
- Ratio IC50 (Homo sapiens [13]): > 10
- Ratio IC50 (Homo sapiens [14]): > 10
- Ratio IC50 (Homo sapiens [15]): 2
- inhibition [6]: < 50%
- IC50 [7]: Not Active
- inhibition [8]: < 50%
- Activity [16]: Active
- IC50 ([9]; read-out: IC50 (converted)): 12.4 µM
- IC50 ([10]; read-out: IC50 (converted)): 11.5 µM

SMILES: O=C(O)c1cn(Cc2ccccc2)c2ccc(I)cc2c1=O
- inhibition [2]: 3.1%

SMILES: O=C(NCc1ccccc1)c1cn(Cc2ccccc2)c2ccc(I)cc2c1=O
- inhibition [3]: < 50%
- IC50 [1]: 28.1 µM
- inhibition [2]: 61.8%
- IC50 [4]: Not Active
- inhibition [5]: < 50%
- inhibition [6]: < 50%
- IC50 [7]: Not Active
- inhibition [8]: < 50%
- IC50 [9]: Not Active
- IC50 [10]: Not Active

SMILES: O=C(NCc1ccc(F)cc1)c1cn(C2CC2)c2ccc(I)cc2c1=O
- inhibition [2]: 3.3%

SMILES: O=C(O)c1cn(Cc2ccccc2)c2ccc(F)cc2c1=O
- inhibition [2]: 15.1%

SMILES: O=C(O)c1cn(C2CC2)c2ccc(I)cc2c1=O
- inhibition [2]: 3.5%

SMILES: O=C(O)c1cn(C2CC2)c2ccc(F)cc2c1=O
- inhibition [2]: 0.8%

SMILES: O=C(O)c1cn(C2CC2)c2ccc(Cc3ccccc3)cc2c1=O
- inhibition [3]: < 50%
- IC50 [1]: 23.5 µM
- inhibition [2]: 87.5%
- IC50 [4]: Not Active
- inhibition [5]: < 50%
- inhibition [6]: < 50%
- IC50 [7]: Not Active
- inhibition [8]: < 50%
- IC50 [9]: Not Active
- IC50 [10]: Not Active

SMILES: O=C(NCc1ccccc1)c1cn(C2CC2)c2ccc(F)cc2c1=O
- inhibition [2]: 0.2%

SMILES: O=C(O)c1cn(Cc2ccccc2)c2ccc(Cc3ccccc3)cc2c1=O
- inhibition [2]: 15.1%

SMILES: O=C(O)c1cn(C2CC2)c2ccc(Cc3ccc(F)cc3)cc2c1=O
- inhibition [3]: < 50%
- IC50 [1]: 36.5 µM
- inhibition [2]: 71.1%
- IC50 [4]: Not Active
- inhibition [5]: < 50%
- inhibition [6]: < 50%
- IC50 [7]: Not Active
- inhibition [8]: < 50%
- IC50 [9]: Not Active
- IC50 [10]: Not Active

SMILES: O=C(NCc1ccccc1)c1cn(C2CC2)c2ccc(I)cc2c1=O
- inhibition [2]: 6.1%

SMILES: COC(=O)c1c(O)cccc1OCCCNC(=O)c1cn(Cc2ccccc2)c2cc(F)ccc2c1=O
- IC50 [1]: 18.6 µM

SMILES: O=C(OCc1ccccc1)c1cn(C2CC2)c2ccc(I)cc2c1=O
- IC50 [1]: 25.6 µM
- inhibition [2]: 80.5%

SMILES: O=C(/C=C(\O)C(=O)N1CCN(C(=O)/C(O)=C\C(=O)c2cccc(N(Cc3ccccc3)Cc3ccccc3)c2)CC1)c1cccc(N(Cc2ccccc2)Cc2ccccc2)c1
- IC50 [1]: 2.8 µM

SMILES: Nc1ccc2c(c1)c(=O)c(C(=O)O)cn2Cc1ccc(F)cc1
- inhibition [2]: 12.4%

SMILES: O=C(NCc1ccccc1)c1cn(C2CC2)c2cc(F)ccc2c1=O
- inhibition [2]: 7.4%

SMILES: O=C(OCc1ccccc1)c1cn(Cc2ccccc2)c2ccc(Cc3ccccc3)cc2c1=O
- inhibition [2]: 0.1%

SMILES: O=C(O)c1cn(Cc2ccc(F)cc2)c2ccc([N+](=O)[O-])cc2c1=O
- inhibition [2]: 36.2%

SMILES: O=C(O)c1cn(Cc2ccccc2)c2cc(F)ccc2c1=O
- inhibition [2]: 0.7%

SMILES: O=C(NCc1ccccc1)c1cn(Cc2ccccc2)c2ccc(F)cc2c1=O
- inhibition [2]: 41.4%

SMILES: COC(=O)c1cc(Cn2cc(C(=O)O)c(=O)c3cc(I)ccc32)ccc1O
- inhibition [3]: < 50%
- IC50 [1]: 16.9 µM
- IC50 [4]: Not Active
- inhibition [5]: < 50%
- inhibition [6]: < 50%
- IC50 [7]: Not Active
- inhibition [8]: < 50%
- IC50 [9]: Not Active
- IC50 [10]: Not Active

SMILES: COC(=O)c1cc(Cn2cc(C(=O)NCc3ccccc3)c(=O)c3cc(I)ccc32)ccc1OC
- IC50 [1]: > 34.3 µM

SMILES: O=C(O)/C(O)=C/C(=O)c1cccc(Cn2cc(C(=O)O)c(=O)c3cc(I)ccc32)c1
- IC50 [1]: 4.62 µM
- IC50 [4]: Not Active
- Ratio IC50 (Homo sapiens [13]): > 10
- Ratio IC50 (Homo sapiens [14]): > 10
- Ratio IC50 (Homo sapiens [15]): 2
- inhibition [6]: < 50%
- IC50 [7]: Not Active
- inhibition [8]: < 50%
- IC50 ([9]; read-out: IC50 (converted)): 9.82 µM
- IC50 ([10]; read-out: IC50 (converted)): 9.44 µM

SMILES: O=C(O)c1cn(C2CC2)c2ccc(N3CCN(Cc4ccccc4)CC3)cc2c1=O
- IC50 [1]: 22.8 µM
- inhibition [2]: 62.3%

SMILES: COC(=O)c1cc(Cn2cc(C(=O)O)c(=O)c3cc(I)ccc32)ccc1OC
- IC50 [1]: > 40.5 µM
